Measurements as given in ChEMBL document CHEMBL1165859, “Synthesis, antiproliferative, acute toxicity and assessment of antiandrogenic activities of some newly synthesized steroidal lactams” (Eur J Med Chem, 2010).
pIC50: −log10 of the molar value. Active and inactive are the calls of the source. The calls are words filed in the database; no cut-off is given here.

Tests used:
[1] = test system: DU-145; assay: Antiproliferative activity against human DU145 cells assessed as growth inhibition at 0.01 ug/mL after 48 hrs by MTT assay relative to control; assay type: functional; conditions: for inhibition of growth at 0.01 µg/mL: DU-145, 48 h, read-out: GI
Summary of the method: (§1)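 DU-145 cells grown in DMEM with 10% heat-inactivated FBS and streptomycin/penicillin at 37 °C, 5% CO2. Cells seeded at 5×10³/well and left to attach 24 h. Compounds in ethanol, final 0.01, 0.5, 1.0, 2.0 and 5.0 µg/mL, given in triplicate for 48 h. MTT added for 4 h, formazan dissolved in DMSO, A570 read. Viability is A(test)/A(control)×100, mean ± SEM of 3 experiments. IC50 taken from a linear log dose–response fit.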

[2] = test system: DU-145; assay: Antiproliferative activity against human DU145 cells assessed as growth inhibition at 5 ug/mL after 48 hrs by MTT assay relative to control; assay type: functional; conditions: for inhibition of growth at 5 µg/mL: DU-145, 48 h, read-out: GI; summary of the method: as §1
[3] = test system: DU-145; assay: Antiproliferative activity against human DU145 cells assessed as growth inhibition at 2 ug/mL after 48 hrs by MTT assay relative to control; assay type: functional; conditions: for inhibition of growth at 2 µg/mL: DU-145, 48 h, read-out: GI; summary of the method: as §1
[4] = test system: Rattus norvegicus; assay: Antiandrogenic activity in Sprague-Dawley rat assessed as increase of serum testosterone level at 40 mg/kg, ip equimolar dose of finasteride after 6 hrs by ELISA; assay type: functional
Summary of the method: (§2)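 Intact male Sprague Dawley rats (200–250 g), 5 per group. Compounds suspended in olive oil:ethanol (95:5), single intraperitoneal dose equimolar to 40 mg/kg finasteride; controls received vehicle alone. Blood taken by cardiac puncture under diethyl ether anaesthesia 6 h after dosing. Serum testosterone measured by competitive ELISA (T-antibody-coated wells, HRP-T conjugate, 4 h at 37 °C, H2O2 substrate 20 min, H2SO4 stop) at 450 nm. Results are mean ± SEM.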

[5] = Cytotoxicity against Balb/C mouse macrophages assessed as cell viability after 24 hrs by MTT assay; assay type: cell-based; conditions: Macrophage
[6] = test system: DU-145; assay: Antiproliferative activity against human DU145 cells assessed as growth inhibition at 0.5 ug/mL after 48 hrs by MTT assay relative to control; assay type: functional; conditions: for inhibition of growth at 0.5 µg/mL: DU-145, 48 h, read-out: GI; summary of the method: as §1
[7] = test system: DU-145; assay: Antiproliferative activity against human DU145 cells assessed as growth inhibition at 1 ug/mL after 48 hrs by MTT assay relative to control; assay type: functional; conditions: for inhibition of growth at 1 µg/mL: DU-145, 48 h, read-out: GI; summary of the method: as §1
[8] = test system: DU-145; assay: Antiproliferative activity against human DU145 cells assessed as growth inhibition after 48 hrs by MTT assay; assay type: functional, cell-based; conditions: DU-145, 48 h; summary of the method: as §1
[9] = test system: Rattus norvegicus; assay: Antiandrogenic activity in ip dosed Sprague-Dawley rat assessed as increase of serum testosterone level after 6 hrs by ELISA (reference value: 0.742 +/- 0.07 ng/ml); assay type: functional; summary of the method: as §2
[10] = Cytotoxicity against Balb/C mouse macrophages assessed as cell viability at 5 ug/ml after 24 hrs by MTT assay; assay type: cell-based, Macrophage; conditions: read-out: Activity

Row | Structure (SMILES) | growth inhibition (GI) [1] | inhibition of growth at 5 µg/mL [2] [%] | inhibition of growth at 2 µg/mL [3] [%] | Activity [4] | LC50 [5] [µM] | growth inhibition (GI) [6] | growth inhibition (GI) [7] | pIC50 [8] | inhibition of growth at 0.01 µg/mL [1] [%] | Activity [9] [ng/mL] | inhibition of growth at 0.5 µg/mL [6] [%] | inhibition of growth at 1 µg/mL [7] [%] | growth inhibition (GI) [2] | viability at 24 h, 5 ug/ml [10] [%] | growth inhibition (GI) [3] | Activity ([4]; route intraperitoneal) [ng/mL]
1 | C[C@]12CC[C@H](OC(=O)Cc3ccccc3)CC1=CC[C@@H]1[C@@H]2CC[C@]2(C)NC(=O)CC[C@@H]12 | inactive | 73.1 | 48.3 | Active | 26 | inactive | inactive | 5.15 |  |  |  |  |  |  |  | 
2 | CC(C)(C)NC(=O)[C@H]1CC[C@H]2[C@@H]3CC[C@H]4NC(=O)C=C[C@]4(C)[C@H]3CC[C@]12C [FINASTERIDE] |  | 78.5 | 36 |  |  |  |  | 5.41 | 5 | 1.26 | 8.83 | 16.5 |  |  |  | 
3 | C[C@]12CC[C@H](OC(=O)c3ccc(N)cc3)CC1=CC[C@@H]1[C@@H]2CC[C@]2(C)NC(=O)CC[C@@H]12 |  | 82.4 | 48 | Active |  |  |  | 5.15 | 30.5 |  | 43.4 | 45 |  |  |  | 
4 | C[C@]12CC[C@H](OC(=O)c3ccccc3)CC1=CC[C@@H]1[C@@H]2CC[C@]2(C)NC(=O)CC[C@@H]12 |  | 63.6 | 45 | Active |  |  |  | 5.02 | 28.1 |  | 35.7 | 38.8 |  |  |  | 
5 | C[C@]12CC[C@H](OC(=O)CCl)CC1=CC[C@@H]1[C@@H]2CC[C@]2(C)NC(=O)CC[C@@H]12 | inactive |  |  |  |  | inactive | inactive |  |  |  |  |  | inactive | 6 | inactive | 0.82
6 | C[C@]12CC[C@H](OC(=O)c3ccc(O)cc3)CC1=CC[C@@H]1[C@@H]2CC[C@]2(C)NC(=O)CC[C@@H]12 |  | 69.5 | 65.6 | Active |  |  |  | 5.24 | 30.7 |  | 51.4 | 59.2 |  |  |  | 
7 | C[C@]12CC[C@H](OC(=O)c3ccc(Cl)cc3)CC1=CC[C@@H]1[C@@H]2CC[C@]2(C)NC(=O)CC[C@@H]12 |  | 67.6 | 49.4 | Active |  |  |  | 5.08 | 19 |  | 27.9 | 42.2 |  | 6 |  | 
8 | Cc1ccc(C(=O)O[C@H]2CC[C@@]3(C)C(=CC[C@@H]4[C@@H]3CC[C@]3(C)NC(=O)CC[C@@H]43)C2)cc1 |  | 77 | 68.1 | Active |  |  |  | 5.12 | 21.6 |  | 29.5 | 40.7 |  |  |  | 
9 | COc1ccc(C(=O)O[C@H]2CC[C@@]3(C)C(=CC[C@@H]4[C@@H]3CC[C@]3(C)NC(=O)CC[C@@H]43)C2)cc1 |  | 43 | 33.9 |  |  |  |  | 4.82 | 17.4 |  | 25.2 | 21.3 |  |  |  | 1.05
10 | C[C@]12CC[C@H](OC(=O)c3ccc([N+](=O)[O-])cc3)CC1=CC[C@@H]1[C@@H]2CC[C@]2(C)NC(=O)CC[C@@H]12 |  | 88.9 | 73.5 | Active |  |  |  | 5.28 | 33.9 |  | 41.4 | 57.9 |  |  |  | 
11 | C[C@]12CC[C@H](O)CC1=CC[C@@H]1[C@@H]2CC[C@]2(C)NC(=O)CC[C@@H]12 | inactive |  |  | Active |  | inactive | inactive |  |  |  |  |  | inactive |  | inactive | 
12 | C[C@]12CC[C@H](OC(=O)COc3ccccc3)CC1=CC[C@@H]1[C@@H]2CC[C@]2(C)NC(=O)CC[C@@H]12 | inactive |  |  | Active |  | inactive | inactive |  |  |  |  |  | inactive |  | inactive | 
